In assay [1] the target is T1, Estrogen receptor (Homo sapiens) (UniProt P03372).
T1 sequence (whole entry): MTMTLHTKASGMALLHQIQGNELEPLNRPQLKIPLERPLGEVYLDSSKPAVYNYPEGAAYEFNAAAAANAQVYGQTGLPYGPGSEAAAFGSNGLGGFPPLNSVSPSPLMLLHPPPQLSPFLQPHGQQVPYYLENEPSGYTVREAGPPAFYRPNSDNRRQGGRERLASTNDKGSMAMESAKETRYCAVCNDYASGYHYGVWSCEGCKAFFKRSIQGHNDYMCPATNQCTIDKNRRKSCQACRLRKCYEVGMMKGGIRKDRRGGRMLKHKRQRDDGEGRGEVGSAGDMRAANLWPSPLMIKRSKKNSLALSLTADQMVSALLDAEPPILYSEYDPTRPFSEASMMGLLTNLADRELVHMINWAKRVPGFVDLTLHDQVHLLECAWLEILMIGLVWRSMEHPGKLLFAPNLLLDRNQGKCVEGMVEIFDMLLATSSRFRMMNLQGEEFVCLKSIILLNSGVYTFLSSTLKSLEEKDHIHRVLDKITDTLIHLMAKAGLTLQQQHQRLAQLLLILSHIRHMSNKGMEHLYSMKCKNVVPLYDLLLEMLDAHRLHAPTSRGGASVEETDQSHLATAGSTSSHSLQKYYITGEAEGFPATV
Description: Displacement of [3H]estradiol from human ERalpha relative to estradiol.

Assay [2] concerns the target Estrogen receptor (Homo sapiens) (UniProt Q92731+P03372). In words: Ratio of RBA for human estrogen receptor alpha to RBA for human estrogen receptor beta. The class given is protein assay.
In assay [3] the target is Estrogen receptor beta (Homo sapiens) (UniProt Q92731). In words: Displacement of [3H]estradiol from human ERbeta relative to estradiol.
Estrogen receptor beta (Homo sapiens), sequence (Q92731 whole entry): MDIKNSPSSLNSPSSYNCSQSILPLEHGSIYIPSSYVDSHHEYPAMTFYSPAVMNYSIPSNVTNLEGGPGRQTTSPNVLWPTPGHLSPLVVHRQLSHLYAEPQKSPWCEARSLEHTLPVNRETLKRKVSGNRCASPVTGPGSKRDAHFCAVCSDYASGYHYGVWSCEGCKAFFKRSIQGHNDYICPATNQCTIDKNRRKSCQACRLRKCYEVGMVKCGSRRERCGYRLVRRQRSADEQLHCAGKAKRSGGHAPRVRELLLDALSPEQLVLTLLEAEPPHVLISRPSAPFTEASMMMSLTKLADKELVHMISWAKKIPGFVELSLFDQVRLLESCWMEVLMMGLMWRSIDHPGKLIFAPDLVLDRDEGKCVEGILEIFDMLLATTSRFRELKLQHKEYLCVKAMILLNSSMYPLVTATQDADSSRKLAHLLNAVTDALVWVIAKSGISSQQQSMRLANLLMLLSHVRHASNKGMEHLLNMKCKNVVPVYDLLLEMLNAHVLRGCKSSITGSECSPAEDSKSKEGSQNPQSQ
The target of assay [4] is T1, Estrogen receptor (Homo sapiens). Description: Activity at ERalpha in human HEC1 cells assessed as antagonism of estradiol-activated transcription activation relative to estradiol. The conditions noted are these: HEC-1. The class given is functional, cell-based. The procedure, abridged:
(§1)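 HEC-1 cells kept in phenol red MEM with 5% calf serum plus 5% fetal calf serum, then plated in phenol red-free Improved MEM with 5% charcoal dextran-treated calf serum. Lipofectin transfection for 5 h at 37 °C with full-length human ERα or ERβ vector, 2ERE-pS2-Luc and pCMV β-galactosidase control. Ligand, 10^-8 to 10^-5 M, given with 1 nM estradiol for 24 h. Luciferase read, as percent of 10^-9 M estradiol alone. Two or more experiments.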

Assay [5] has as its target Estrogen receptor beta (Homo sapiens) (UniProt Q92731). In words: Activity at ERbeta in human HEC1 cells assessed as antagonism of estradiol-activated transcription activation relative to estradiol. The class given is functional, cell-based. The conditions noted are these: HEC-1. The procedure, abridged:
as §1

Activity calls are given as the source filed them. No cut-off for these calls is given here.

Estrogen receptor (Homo sapiens) (UniProt Q92731+P03372), sequence (Q92731 whole entry, looked up, one chain of several): as the sequence (Q92731 whole entry) above

As to `COC(=O)C1=C(c2ccc(O)cc2)C2OC1C(c1ccccc1)=C2c1ccccc1` (configuration not stated), the RBA in assay [1] worked out at 0.012%; in assay [3] it was 0.031%. Moreover, in assay [2], the Ratio was 0.39.

For the compound `COC(=O)C1=C(c2ccccc2)C2OC1C(c1ccccc1)=C2c1ccccc1` (configuration not stated), the RBA in assay [1] came to 0.007%; in assay [3] it was 0.024%. Besides, in assay [2], the Ratio worked out at 0.29.

For `O=S(=O)(Oc1ccc(O)cc1)[C@H]1CC2OC1C(c1ccccc1)=C2c1ccccc1` (stereo in doubt; exo), the figures for the RBA in assay [1] and in assay [3] were 0.022% and 0.027%, respectively. Besides, the Ratio in assay [2] worked out at 0.82.

Turning to `O=S(=O)(Oc1ccccc1)C1CC2OC1C(c1ccccc1)=C2c1ccccc1` (configuration not stated), the RBA in assay [1] worked out at 0.068%; in assay [3] it was 0.12%. The Ratio in assay [2] amounted to 0.57.

`O=S(=O)(Oc1ccccc1)C1CC2OC1C(c1cccc(O)c1)=C2c1ccc(O)cc1` (configuration not stated): the RBA in assay [1] was 0.9%; in assay [3] it was 0.21%. Further, the Ratio in assay [2] is 4.3.

In the case of `CCOC(=O)C1C2OC(C(c3ccc(O)cc3)=C2c2ccc(O)cc2)C1C(=O)OCC` (configuration not stated), the RBA in assay [1] came out at 0.021%; in assay [3], 0.036%. Further, the Ratio in assay [2] is 0.58.

As to `CCS(=O)(=O)C1CC2OC1C(c1ccc(O)cc1)=C2c1ccc(O)cc1` (configuration not stated), the RBA in assay [1] was found to be 0.1%; in assay [3] it was 0.077%. Further, the Ratio in assay [2] is 1.3.

As to `COC(=O)C1=C(C(=O)OC)C2OC1C(c1ccc(O)cc1)=C2c1ccc(O)cc1`, the RBA in assay [1] stood at 0.009%; in assay [3] it was 0.006%. Further, in assay [2], the Ratio is 1.5.

Regarding `O=S(=O)(c1ccccc1)C1CC2OC1C(c1cccc(O)c1)=C2c1ccc(O)cc1` (configuration not stated), the RBA in assay [1] is 0.069%; in assay [3] it was 0.037%. The Ratio in assay [2] is 1.9.

Consider `O=C1OC(=O)C2C3OC(C(c4ccccc4)=C3c3ccccc3)C12` (configuration not stated), for which the RBA in assay [1] was determined as 0.014%; in assay [3], 0.02%. Besides, the Ratio in assay [2] is 0.7.

On to `COc1ccc(C2=C(c3ccc(O)cc3)C3CC(S(=O)(=O)Oc4ccccc4)C2O3)cc1` (configuration not stated), for which the RBA is 0.98% in assay [1] and 0.11% in assay [3]. In addition, in assay [2], the Ratio is 8.9.

Turning to `O=S(=O)(Oc1ccc(O)cc1)C1CC2OC1C(c1ccc(O)cc1)=C2c1ccc(O)cc1` (configuration not stated), the RBA turned out to be 2.2% in assay [1] and 0.16% in assay [3]. The Ratio in assay [2] is 14.

For `COc1ccc(OS(=O)(=O)C2CC3OC2C(c2ccc(O)cc2)=C3c2ccc(O)cc2)cc1` (configuration not stated), the RBA was found to be 0.32% in assay [1] and 0.1% in assay [3]. Further, in assay [2], the Ratio is 3.3.

With `COc1ccc(C2=C(c3ccc(O)cc3)C3CC(S(=O)(=O)c4ccccc4)C2O3)cc1` (configuration not stated), the figures for the RBA in assay [1] and in assay [3] were 0.068% and 0.066%, respectively. Also, the Ratio in assay [2] stood at 1.

Consider `O=S(=O)(c1ccccc1)C1CC2OC1C(c1ccccc1)=C2c1ccccc1` (configuration not stated), for which the RBA in assay [1] is 0.008%; in assay [3], 0.013%. Also, the Ratio in assay [2] came to 0.62.

Compound `O=S(=O)(Oc1ccccc1)[C@H]1CC2OC1C(c1ccc(O)cc1)=C2c1ccc(O)cc1` (stereo in doubt; endo) came in with an RBA in assay [1] of 4.1%.

As to `O=S(=O)(Oc1ccccc1)[C@H]1CC2OC1C(c1ccc(O)cc1)=C2c1ccc(O)cc1` (stereo in doubt; exo), the outcome in assay [4] and in assay [5] was Active.

`O=S(=O)(c1ccccc1)C1CC2OC1C(c1ccc(O)cc1)=C2c1ccc(O)cc1` (configuration not stated): the figures for the RBA in assay [1] and in assay [3] were 0.64% and 0.059%, respectively. The Ratio in assay [2] was determined as 11. Further, the outcome in assay [4] and in assay [5] was Active.

As to `O=C1C2C3OC(C(c4ccc(O)cc4)=C3c3ccc(O)cc3)C2C(=O)N1c1ccccc1` (configuration not stated), the figures for the RBA in assay [1] and in assay [3] were 0.013% and 0.017%, respectively. The Ratio in assay [2] amounted to 0.77.

On to `CN1C(=O)C2C3OC(C(c4ccc(O)cc4)=C3c3ccc(O)cc3)C2C1=O` (configuration not stated), for which the RBA in assay [1] was 0.02%; in assay [3] it was 0.025%. The Ratio in assay [2] is 0.8.

For the compound `O=S(=O)(Oc1ccc(O)cc1)[C@H]1CC2OC1C(c1ccccc1)=C2c1ccccc1` (stereo in doubt; endo), the RBA is 0.025% in assay [1] and 0.029% in assay [3]. Besides, in assay [2], the Ratio came out at 0.86.

The record behind these values is ChEMBL document CHEMBL1139477, “Synthesis and evaluation of estrogen receptor ligands with bridged oxabicyclic cores containing a diarylethylene motif: estrogen antagonists of unusual structure” (J Med Chem, 2005).
